33 compounds from ChEMBL document CHEMBL1125466, “Synthesis and antiulcer activity of N-substituted N'-[3-[3-(piperidinomethyl)phenoxy]propyl]ureas: histamine H2-receptor antagonists with a potent mucosal protective activity” (J Med Chem, 1992) can be followed below.

Assay [1] deals with Rattus norvegicus. Kind of assay: In Vivo gastric Mucosal protective activity against gastric mucosal lesions induced by 0.6 N HCl in rats. (200 mg/kg, po). Type of assay: functional. The essentials: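 Oral dosing at 200 mg/kg, 1.5 h before 1 mL of 0.6 N HCl, in male Donryu or Wistar rats (150-230 g) deprived of food and water 24 h. Killed 1 h later. Stomach formalin-fixed and glandular lesion length scored against vehicle. Percent inhibition given as mean ± SE.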

The target in assay [2] is T1, Histamine H2 receptor (Cavia porcellus, UniProt P47747). Kind of assay: In vitro inhibitory activity against histamine H2-receptor in isolated Guinea pig right atria. The note with it: read-out: pA2 (converted).
Assay [3] deals with Rattus norvegicus. The assay can be described thus: In vivo gastric mucosal protective activity against gastric mucosal lesions induced by 0.6 N HCl in rats. The format is functional, Gastric mucosa. Also noted: concentration or dose not given beside the values. The essentials:
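Male Donryu or Wistar rats, 150-230 g, deprived of food and water 24 h. Compound given orally (25 mg/kg) 1.5 h before 1 mL 0.6 N HCl po. Killed 1 h after HCl. Stomach fixed with 0.5% formalin, and glandular lesion lengths measured. Percent inhibition compared with vehicle, mean ± SE, 5-10 animals.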

Assay [4] deals with Rattus norvegicus. Kind of assay: Gastric antisecretory activity in rat (in vivo). Type of assay: functional. The gist of the method:
(§1)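 Male Donryu or Wistar rats, 170-310 g, fasted 24 h. Under urethane anesthesia the pylorus was ligated (acute fistula). Compound, suspended in 1% gum arabic, given intraduodenally after the second gastric juice collection, usually at 10 mg/kg. Acid output compared with vehicle mean. Percent inhibition given as mean ± SE, 2-5 animals per group.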

Assay [5] has as its system Rattus norvegicus. Kind of assay: In vivo gastric antisecretory activity in acute fistula rats. The arrangement: concentration or dose not given beside the values. Type of assay: functional, Stomach. The gist of the method:
as §1

Assay [6] concerns the target T1, Histamine H2 receptor. Kind of assay: Compound was evaluated in vitro inhibitory activity against histamine H2 receptor in isolated Guinea pig right atria. To be noted: read-out: pA2 (converted).
The test system of assay [7] is Rattus norvegicus. Kind of assay: In vivo gastric antisecretory activity in acute fistula rats. Type of assay: functional, Stomach. The gist of the method: as §1

T1 sequence (P47747 whole entry): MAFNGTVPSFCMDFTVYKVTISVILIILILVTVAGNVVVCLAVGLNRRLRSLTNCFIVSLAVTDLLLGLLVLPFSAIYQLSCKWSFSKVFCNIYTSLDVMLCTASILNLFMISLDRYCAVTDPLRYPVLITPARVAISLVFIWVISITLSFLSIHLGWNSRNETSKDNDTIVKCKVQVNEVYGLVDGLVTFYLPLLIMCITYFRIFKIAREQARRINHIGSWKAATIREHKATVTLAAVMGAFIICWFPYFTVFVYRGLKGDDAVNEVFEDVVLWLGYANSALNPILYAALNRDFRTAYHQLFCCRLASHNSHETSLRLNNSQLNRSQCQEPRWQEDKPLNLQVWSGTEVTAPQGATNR

In the assay on Rattus norvegicus [1] (Gastric mucosa), TEPRENONE displayed an inhibition of 42.7%.

Consider `O=C(NCCCOc1cccc(CN2CCCCC2)c1)Nc1ccc(C(F)(F)F)cc1`, for which the Kb on Histamine H2 receptor [2] is 1700 nM. The figures for the Inhibition in the assay on Rattus norvegicus [3] and with Rattus norvegicus [5] were 51% and 3.8%, respectively. Besides, the AS activity class in the assay with Rattus norvegicus [4] came to 1.

As to `CC(C)NC(=O)NCCCOc1cccc(CN2CCCCC2)c1`, on Histamine H2 receptor [2], the Kb was 43.7 nM. The Inhibition was 72.9% in the assay on Rattus norvegicus [3] and 71.3% in the assay with Rattus norvegicus [5]. The compound further showed an AS activity class with Rattus norvegicus [4] of 3.

With `CNC(=C[N+](=O)[O-])NCCSCc1ccc(CN(C)C)o1` [RANITIDINE], the Kb on Histamine H2 receptor [6] was 64.6 nM. In the assay on Rattus norvegicus [1], the Inhibition is -16.8%.

Take `CCNC(=O)NCCCOc1cccc(CN2CCCCC2)c1` [DALCOTIDINE]: the Kb at Histamine H2 receptor [2] is 40.7 nM. Besides, the values for the Inhibition with Rattus norvegicus [3] and with Rattus norvegicus [5] were 77.9% and 71.8%, respectively. In the assay on Rattus norvegicus [4], this compound displayed an AS activity class of 3.

`CNC(=O)NCCCOc1cccc(CN2CCCCC2)c1`: at Histamine H2 receptor [2], the Kb is 155 nM. Besides, the Inhibition with Rattus norvegicus [3] was determined as 64.7%; in the assay with Rattus norvegicus [5], 93.3%. The same compound yielded an AS activity class in the assay on Rattus norvegicus [4] of 3.

For the compound `CCCNC(=O)NCCCOc1cccc(CN2CCCCC2)c1`, the Kb at Histamine H2 receptor [2] is 97.7 nM. Moreover, the Inhibition with Rattus norvegicus [3] came to 73.5%; in the assay on Rattus norvegicus [5] it was 96.6%. In the assay on Rattus norvegicus [4], this compound gave an AS activity class of 3.

As to `CCC(C)NC(=O)NCCCOc1cccc(CN2CCCCC2)c1` (stereo unspecified), on Histamine H2 receptor [2], the Kb is 95.5 nM. Also, the Inhibition with Rattus norvegicus [3] is given as 17.7%; with Rattus norvegicus [5] it was 55.1%. Moreover, the AS activity class in the assay on Rattus norvegicus [4] stood at 2.

For the compound `O=C(NCCCOc1cccc(CN2CCCCC2)c1)Nc1cccc([N+](=O)[O-])c1`, the Kb at Histamine H2 receptor [2] is 269 nM. The values for the Inhibition with Rattus norvegicus [3] and in the assay on Rattus norvegicus [5] were 40.9% and -23.9%, respectively. This compound returned an AS activity class with Rattus norvegicus [4] of 1.

Take `O=C(NCCCOc1cccc(CN2CCCCC2)c1)Nc1ccccc1`: the Kb on Histamine H2 receptor [2] was 126 nM. In addition, the Inhibition amounted to 44.3% in the assay with Rattus norvegicus [3] and 12.6% in the assay on Rattus norvegicus [5]. Also, the AS activity class in the assay with Rattus norvegicus [4] is 1.

In the case of `O=C(NCCCOc1cccc(CN2CCCCC2)c1)NC1CCCCC1`, on Histamine H2 receptor [2], the Kb is 43.7 nM. Also, the Inhibition in the assay on Rattus norvegicus [3] was 39.3%; in the assay with Rattus norvegicus [5], 77.9%. In the assay with Rattus norvegicus [4], this compound gave an AS activity class of 3.

Regarding `COc1ccc(N/C(S)=N/CCCOc2cccc(CN3CCCCC3)c2)cc1`, the Kb on Histamine H2 receptor [2] was 4370 nM. Besides, the Inhibition with Rattus norvegicus [3] is 51.6%; with Rattus norvegicus [5], -5.5%.

Take `NC(N)=Nc1nc(CSCC/C(N)=N/S(N)(=O)=O)cs1` [FAMOTIDINE]: at Histamine H2 receptor [2], the Kb is 100 nM. The Inhibition in the assay on Rattus norvegicus [1] is reported as 7.9%.

Regarding `O=C(NCCCOc1cccc(CN2CCCCC2)c1)Nc1ccc([N+](=O)[O-])cc1`, the Kb at Histamine H2 receptor [6] is 178 nM. Further, the values for the Inhibition in the assay on Rattus norvegicus [3] and in the assay on Rattus norvegicus [7] were 23.4% and 9%, respectively. Besides, the AS activity class in the assay with Rattus norvegicus [4] came out at 1.

As to `CC(C)CNC(=O)NCCCOc1cccc(CN2CCCCC2)c1`, the Kb at Histamine H2 receptor [2] was 170 nM. The Inhibition in the assay with Rattus norvegicus [3] came out at 43.3%; in the assay with Rattus norvegicus [5], 40.3%. The compound also had an AS activity class in the assay with Rattus norvegicus [4] of 2.

As to `O=C(NCCCOc1cccc(CN2CCCCC2)c1)Nc1ccc(Cl)cc1`, the Kb on Histamine H2 receptor [2] is 631 nM. For the same compound, the Inhibition with Rattus norvegicus [3] was 33.9%; in the assay on Rattus norvegicus [5] it was 28.2%. Moreover, the AS activity class in the assay with Rattus norvegicus [4] was found to be 1.

As for `CCCCNC(=O)NCCCOc1cccc(CN2CCCCC2)c1`, the Kb on Histamine H2 receptor [2] was 81.3 nM. In addition, the Inhibition with Rattus norvegicus [3] is given as 67.5%; with Rattus norvegicus [5], 83%. In addition, the AS activity class in the assay with Rattus norvegicus [4] is 3.

Consider `O=C(NCCCOc1cccc(CN2CCCCC2)c1)NC1CC1`, for which the Kb at Histamine H2 receptor [2] was 47.9 nM. Also, the Inhibition in the assay with Rattus norvegicus [3] came to 49.4%; with Rattus norvegicus [5] it was 87.5%. Further, the AS activity class in the assay on Rattus norvegicus [4] worked out at 3.

As for `COc1cccc(NC(=O)NCCCOc2cccc(CN3CCCCC3)c2)c1`, the Kb on Histamine H2 receptor [2] is 200 nM. Moreover, the Inhibition with Rattus norvegicus [3] came out at 48.2%; in the assay with Rattus norvegicus [5], 53.2%. The AS activity class with Rattus norvegicus [4] came out at 2.

For `CCOc1ccc(NC(=O)NCCCOc2cccc(CN3CCCCC3)c2)cc1`, at Histamine H2 receptor [2], the Kb is 490 nM. In addition, the Inhibition was 32.7% with Rattus norvegicus [3] and 54.1% in the assay with Rattus norvegicus [5]. The compound also gave an AS activity class in the assay on Rattus norvegicus [4] of 2.

Turning to `CC(C)(C)NC(=O)NCCCOc1cccc(CN2CCCCC2)c1`, the Kb on Histamine H2 receptor [2] was 2090 nM. Further, the results for the Inhibition in the assay with Rattus norvegicus [3] and in the assay with Rattus norvegicus [5] were 28.5% and -56%, respectively. For the same compound, in the assay on Rattus norvegicus [4], the AS activity class came out at 1.

Take `O=C(NCCCOc1cccc(CN2CCCCC2)c1)Nc1ccc2c(c1)OCO2`: the Kb at Histamine H2 receptor [2] is 288 nM. The Inhibition in the assay with Rattus norvegicus [3] came to 47.1%; in the assay with Rattus norvegicus [5], 48.9%. Further, the AS activity class with Rattus norvegicus [4] amounted to 2.

For the compound `CN/C(=N\CCSCc1nc[nH]c1C)NC#N` [CIMETIDINE], the Inhibition in the assay with Rattus norvegicus [1] is -42.2%.

On to `O=C(NCCCOc1cccc(CN2CCCCC2)c1)Nc1cccc(C(F)(F)F)c1`, for which the Kb at Histamine H2 receptor [2] is 813 nM. The Inhibition in the assay with Rattus norvegicus [3] is given as -4.9%; with Rattus norvegicus [5] it was 7.8%. The same compound had an AS activity class with Rattus norvegicus [4] of 1.

As for `COc1ccc(OC)c(NC(=O)NCCCOc2cccc(CN3CCCCC3)c2)c1`, the Kb at Histamine H2 receptor [2] is 158 nM. Besides, the Inhibition with Rattus norvegicus [3] is listed as 34.7%; in the assay with Rattus norvegicus [5], -30.8%. Moreover, the AS activity class in the assay with Rattus norvegicus [4] was 1.

On to `COc1ccc(NC(=O)NCCCOc2cccc(CN3CCCCC3)c2)c(OC)c1`, for which the Kb on Histamine H2 receptor [2] was 2240 nM. Moreover, the Inhibition in the assay with Rattus norvegicus [3] came to 55.7%; in the assay with Rattus norvegicus [5] it was 13.1%. In the assay with Rattus norvegicus [4], this compound gave an AS activity class of 1.

As for `O=C(NCCF)NCCCOc1cccc(CN2CCCCC2)c1`, the Kb at Histamine H2 receptor [2] is 85.1 nM. The Inhibition is given as 36% with Rattus norvegicus [3] and 98.7% with Rattus norvegicus [5]. Also, the AS activity class in the assay with Rattus norvegicus [4] turned out to be 3.

Regarding `COc1ccccc1NC(=O)NCCCOc1cccc(CN2CCCCC2)c1`, the Kb on Histamine H2 receptor [2] was 776 nM. In addition, the Inhibition in the assay on Rattus norvegicus [3] is 31.7%; in the assay on Rattus norvegicus [5] it was -57.4%. Besides, the AS activity class with Rattus norvegicus [4] was 1.

In the case of `Nc1cccc(NC(=O)NCCCOc2cccc(CN3CCCCC3)c2)c1`, the Kb at Histamine H2 receptor [6] was 155 nM. The Inhibition in the assay with Rattus norvegicus [3] turned out to be 47.2%; in the assay on Rattus norvegicus [7], 95%. The same compound came in with an AS activity class with Rattus norvegicus [4] of 3.

In the case of `O=C(NCCCOc1cccc(CN2CCCCC2)c1)NCc1ccccc1`, the Kb on Histamine H2 receptor [2] was 347 nM. For the same compound, the Inhibition in the assay with Rattus norvegicus [3] is on record as 61%; in the assay on Rattus norvegicus [5], 54.2%. In addition, the AS activity class with Rattus norvegicus [4] came to 2.

For the compound `O=C(NCCCOc1cccc(CN2CCCCC2)c1)Nc1cccc(Cl)c1`, on Histamine H2 receptor [2], the Kb was 316 nM. The Inhibition was 43.3% in the assay on Rattus norvegicus [3] and -44.9% in the assay on Rattus norvegicus [5]. Also, the AS activity class in the assay with Rattus norvegicus [4] was found to be 1.

Regarding `COc1ccc(NC(=O)NCCCOc2cccc(CN3CCCCC3)c2)cc1`, the Kb on Histamine H2 receptor [2] was 631 nM. The Inhibition is recorded as 40.9% with Rattus norvegicus [3] and 73.5% with Rattus norvegicus [5]. The AS activity class in the assay on Rattus norvegicus [4] turned out to be 3.

Consider `Cc1ccc(NC(=O)NCCCOc2cccc(CN3CCCCC3)c2)cc1`, for which the Kb on Histamine H2 receptor [2] is 631 nM. In addition, the Inhibition is 40.1% in the assay with Rattus norvegicus [3] and -45.5% in the assay with Rattus norvegicus [5]. Besides, the AS activity class in the assay with Rattus norvegicus [4] is 1.
